# Measurements as given in ChEMBL document CHEMBL1148625, “3-(1,1-dioxo-2H-(1,2,4)-benzothiadiazin-3-yl)-4-hydroxy-2(1H)-quinolinones, potent inhibitors of hepatitis C virus RNA-dependent RNA polymerase” (J Med Chem, 2006).
# Columns and labels:
# [1] = target: RNA-directed RNA polymerase (Hepacivirus hominis) (UniProt O39930); experiment: Inhibition of HCV RNA replication in Huh7 cells; format: functional, cell-based; details: Huh-7
# Method in brief: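 Huh-7 subgenomic replicon cells were seeded at 3 × 10³/well in DMEM with 10% FCS, 1% NEAA and 1 mg/mL G418, and allowed 4 h to attach. Eleven 2.5-fold DMSO dilutions were added (final 10,000 to 1.0 nM) and cells incubated 40 h. Neo RNA was measured by TaqMan RT-PCR, normalised to cyclophilin against DMSO controls; n = 8 wells per dilution.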
# [2] = Clearance in Sprague-Dawley rat at 1.3 mg/kg, iv or 7.7 mg/kg, po; format: ADME, organism-based; details: in vivo
# Method in brief: (§1)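 Single intravenous or oral doses given to Sprague-Dawley rats. Values are reported as means: Cmax (ng/mL), half-life (min), plasma clearance (mL/min/kg), steady-state volume of distribution (L/kg) and oral bioavailability F (%).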
# [3] = Clearance in cynomolgus monkey at 1.8 mg/kg, iv or 1.6 mg/kg, po; format: ADME, organism-based, Macaca fascicularis; details: in vivo
# Method in brief: (§2)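 Single-dose administration, given both intravenously and orally, to Sprague-Dawley rats, beagle dogs or cynomolgus monkeys. Plasma pharmacokinetic parameters are reported as means: Cmax in ng/mL, terminal half-life in min, clearance in mL/min/kg, steady-state volume of distribution in L/kg, and oral bioavailability F in %.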
# [4] = Oral bioavailability in Sprague-Dawley rat at 1.3 mg/kg, iv or 7.7 mg/kg, po; format: ADME, organism-based; details: in vivo; method in brief: as §1
# [5] = Oral bioavailability in Beagle dog at 0.9 mg/kg, iv or 1.1 mg/kg, po; format: ADME, organism-based, Canis lupus familiaris; details: in vivo
# Method in brief: (§3)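 Single-dose study, with separate intravenous and oral administrations at the listed mg/kg. Plasma concentrations were followed over time, and mean values were derived for Cmax, T1/2, clearance (mL/min/kg), Vdss (L/kg) and oral bioavailability (%).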
# [6] = Oral bioavailability in cynomolgus monkey at 1.8 mg/kg, iv or 1.6 mg/kg, po; format: ADME, organism-based, Macaca fascicularis; details: in vivo; method in brief: as §2
# [7] = Volume of distribution in Sprague-Dawley rat at 1.3 mg/kg, iv or 7.7 mg/kg, po; format: ADME, organism-based; details: in vivo, read-out: Vdss; method in brief: as §1
# [8] = Volume of distribution in Beagle dog at 0.9 mg/kg, iv or 1.1 mg/kg, po; format: ADME, organism-based, Canis lupus familiaris; details: in vivo, read-out: Vdss; method in brief: as §3
# [9] = Volume of distribution in cynomolgus monkey at 1.8 mg/kg, iv or 1.6 mg/kg, po; format: ADME, organism-based, Macaca fascicularis; details: in vivo, read-out: Vdss; method in brief: as §2
# [10] = Half life in Sprague-Dawley rat at 1.3 mg/kg, iv or 7.7 mg/kg, po; format: ADME, organism-based; details: in vivo; method in brief: as §1
# [11] = Half life in Beagle dog at 0.9 mg/kg, iv or 1.1 mg/kg, po; format: ADME, organism-based, Canis lupus familiaris; details: in vivo; method in brief: as §3
# [12] = Half life in cynomolgus monkey at 1.8 mg/kg, iv or 1.6 mg/kg, po; format: ADME, organism-based, Macaca fascicularis; details: in vivo; method in brief: as §2
# [13] = target: RNA-directed RNA polymerase (Hepacivirus hominis, UniProt O39930); experiment: Inhibitory activity against HCV delta 21 NS5B RNA polymerase by SPA assay; design: species or system Hepatitis C virus subtype 1b
# Sequence of RNA-directed RNA polymerase (O39930 whole entry): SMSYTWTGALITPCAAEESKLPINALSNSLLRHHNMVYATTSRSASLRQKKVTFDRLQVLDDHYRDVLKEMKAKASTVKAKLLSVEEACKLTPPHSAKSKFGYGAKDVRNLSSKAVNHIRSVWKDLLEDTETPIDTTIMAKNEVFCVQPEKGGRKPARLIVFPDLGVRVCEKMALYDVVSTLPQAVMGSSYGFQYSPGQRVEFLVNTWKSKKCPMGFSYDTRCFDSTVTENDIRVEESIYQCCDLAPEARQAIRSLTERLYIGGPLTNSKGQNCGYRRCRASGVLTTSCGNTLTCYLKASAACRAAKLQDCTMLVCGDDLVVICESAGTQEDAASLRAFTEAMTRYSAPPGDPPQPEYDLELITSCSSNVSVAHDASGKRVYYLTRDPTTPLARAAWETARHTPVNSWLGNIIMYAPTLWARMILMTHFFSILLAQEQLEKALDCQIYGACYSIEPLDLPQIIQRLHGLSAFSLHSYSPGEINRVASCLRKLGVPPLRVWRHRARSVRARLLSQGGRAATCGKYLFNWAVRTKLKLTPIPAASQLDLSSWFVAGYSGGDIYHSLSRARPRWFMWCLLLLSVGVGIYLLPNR
# [14] = Cmax in Sprague-Dawley rat at 1.3 mg/kg, iv or 7.7 mg/kg, po; format: ADME, organism-based; details: in vivo; method in brief: as §1
# [15] = Cmax in Beagle dog at 0.9 mg/kg, iv or 1.1 mg/kg, po; format: ADME, organism-based, Canis lupus familiaris; details: in vivo; method in brief: as §3
# [16] = Cmax in cynomolgus monkey at 1.8 mg/kg, iv or 1.6 mg/kg, po; format: ADME, organism-based, Macaca fascicularis; details: in vivo; method in brief: as §2
# [17] = Clearance in Beagle dog at 0.9 mg/kg, iv or 1.1 mg/kg, po; details: in vivo
# Sequence of RNA-directed RNA polymerase (Hepacivirus hominis) (O39930 1-591): as the sequence (O39930 whole entry) above
EC90 [1],IC50 [13],Structure (SMILES),other results
4950 nM,–,CC(C)CCn1c(=O)c(C2=NS(=O)(=O)c3ccccc3N2)c(O)c2cc(F)ccc21,–
2410 nM,–,CC(C)CCn1c(=O)c(C2=NS(=O)(=O)c3ccccc3N2)c(O)c2cc(OCC(N)=O)ccc21,–
808 nM,13 nM,O=c1c(C2=NS(=O)(=O)c3ccccc3N2)c(O)c2ccccc2n1CCC1CC1,clearance [2]: 1.7 mL/min/kg; clearance [3]: 1.73 mL/min/kg; bioavailability [4]: 78%; bioavailability [5]: 100%; bioavailability [6]: > 40%; Vd [7]: 0.25 L/kg; Vd [8]: 0.15 L/kg; Vd [9]: 0.19 L/kg; half-life [10]: 1.87 h; half-life [11]: 4.82 h; half-life [12]: 1.35 h; Cmax [14]: 6460 ng/mL; Cmax [15]: 5400 ng/mL; Cmax [16]: 7920 ng/mL; clearance [17]: 0.47 mL/min/kg
1610 nM,–,CC(C)CCn1c(=O)c(C2=NS(=O)(=O)c3ccccc3N2)c(O)c2cc(OCC#N)ccc21,–
1200 nM,–,CC(C)CCn1c(=O)c(C2=NS(=O)(=O)c3ccccc3N2)c(O)c2cc(N)ccc21,–
2530 nM,27 nM,O=c1c(C2=NS(=O)(=O)c3ccccc3N2)c(O)c2ccccc2n1Cc1ccoc1,–
1870 nM,–,O=c1c(C2=NS(=O)(=O)c3ccccc3N2)c(O)c2ccccc2n1-c1ccccc1,–
998 nM,–,CCOC(=O)CNc1ccc2c(c1)c(O)c(C1=NS(=O)(=O)c3ccccc3N1)c(=O)n2CCC(C)C,–
2070 nM,–,CC(C)CCn1c(=O)c(C2=NS(=O)(=O)c3ccccc3N2)c(O)c2c(F)cccc21,–
3760 nM,200 nM,CCCCn1c(=O)c(C2=NS(=O)(=O)c3ccccc3N2)c(O)c2ccccc21,–
9610 nM,–,CC(C)CCn1c(=O)c(C2=NS(=O)(=O)c3ccccc3N2)c(O)c2cc(NCC(=O)O)ccc21,–
1440 nM,48 nM,CC(C)(C)CCn1c(=O)c(C2=NS(=O)(=O)c3ccccc3N2)c(O)c2cc(NCCO)ccc21,–
1190 nM,–,O=c1c(C2=NS(=O)(=O)c3ccccc3N2)c(O)c2ccccc2n1CC1CCC1,–
